Experimental data: ChEMBL document CHEMBL1275461, “Early bactericidal activity and pharmacokinetics of the diarylquinoline TMC207 in treatment of pulmonary tuberculosis” (Antimicrob Agents Chemother, 2008)
≈ marks a conversion by molar mass, not a printed value.

Experiments:
[1] = test system: Mycobacterium tuberculosis; test: Bactericidal activity against Mycobacterium tuberculosis in pulmonary tuberculosis patient assessed as reduction in sputum bacterial count at 25 mg/kg, po once daily measured after 6 days; type: functional
Outline: (§1)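 Hospitalized treatment-naïve smear-positive patients took oral doses once daily, observed, after breakfast. Sputum was pooled over 16 h overnight at baseline, after each of the 7 dosing days, and on the night after the first standard-therapy dose. Sputum was stirred, digested with dithiothreitol for 20 min at room temperature, and diluted 10-fold. Dilutions were plated in quadruplicate on selective 7H11 agar and counted after 3-4 weeks at 37°C at 20-200 colonies. The read-out was change in log10 CFU/ml from baseline, with a count of 0 set to log 0.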

[2] = test system: Mycobacterium tuberculosis; test: Bactericidal activity against Mycobacterium tuberculosis in pulmonary tuberculosis patient assessed as reduction in sputum bacterial count at 400 mg/kg, po once daily measured after 2 days; type: functional; outline: as §1
[3] = Tmax in pulmonary tuberculosis patient at 25 mg/kg, po once daily for 7 days by liquid chromatography-MS/MS analysis; type: ADME, organism-based; design: dose 25 mg/kg, route oral; details: human, in vivo
Outline: (§2)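 Treatment-naïve smear-positive pulmonary TB patients, hospitalized; 7-day oral once-daily monotherapy, directly observed, within 30 min after breakfast. Heparinized plasma taken predose and 1, 2, 3, 4, 5, 6, 8, 12 and 24 h postdose on day 7, plus predose on days 5 and 6. Parent drug and N-monodesmethyl metabolite measured by validated LC-MS/MS. Noncompartmental parameters; AUC0-24 by linear trapezoidal rule.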

[4] = test system: Mycobacterium tuberculosis; test: Bactericidal activity against Mycobacterium tuberculosis in pulmonary tuberculosis patient assessed as reduction in sputum bacterial count at 100 […], po once daily measured after 1 day; type: functional; outline: as §1
[5] = test system: Mycobacterium tuberculosis; test: Bactericidal activity against Mycobacterium tuberculosis in pulmonary tuberculosis patient assessed as reduction in sputum bacterial count at 400 mg/kg, po once daily measured after 6 days; type: functional; outline: as §1
Homo sapiens [6] = test: Toxicity in pulmonary tuberculosis patient assessed as hemoptysis at 100 […], po once daily; type: organism-based; design: dose 100 mg/kg, route oral; details: in vivo
Homo sapiens [7] = test: Cardiotoxicity in pulmonary tuberculosis patient assessed as increase in QT interval at 100 […], po once daily for 7 days; type: toxicity, organism-based; design: dose 100 mg/kg, route oral; details: in vivo, 168 h
[8] = Drug uptake in pulmonary tuberculosis patient at 100 […], po once daily for 7 days by liquid chromatography-MS/MS analysis; type: ADME, organism-based; design: dose 100 mg/kg, route oral; details: human, in vivo, read-out: Drug uptake; outline: as §2
[9] = test system: Mycobacterium tuberculosis; test: Bactericidal activity against Mycobacterium tuberculosis in pulmonary tuberculosis patient assessed as reduction in sputum bacterial count at 100 […], po once daily measured after 4 days; type: functional; outline: as §1
[10] = Tmax in pulmonary tuberculosis patient at 100 […], po once daily for 7 days by liquid chromatography-MS/MS analysis; type: ADME, organism-based; design: dose 100 mg/kg, route oral; details: human, in vivo; outline: as §2
[11] = test system: Mycobacterium tuberculosis; test: Bactericidal activity against Mycobacterium tuberculosis in pulmonary tuberculosis patient assessed as reduction in sputum bacterial count at 25 […], po once daily measured after 1 day; type: functional; outline: as §1
Homo sapiens [12] = test: Toxicity in pulmonary tuberculosis patient assessed as somnolence at 400 mg/kg, po once daily for 7 days; type: organism-based; design: dose 400 mg/kg, route oral; details: in vivo, 168 h
Homo sapiens [13] = test: Steady-state plasma concentration in pulmonary tuberculosis patient at 25 mg/kg, po once daily for 7 days by liquid chromatography-MS/MS analysis; type: ADME, organism-based; design: dose 25 mg/kg, route oral; details: in vivo, 168 h; outline: as §2
[14] = AUC (0 to 24 hrs) in pulmonary tuberculosis patient at 100 […], po once daily for 7 days by liquid chromatography-MS/MS analysis; type: ADME, organism-based; design: time < 24 hr, dose 100 mg/kg, route oral; details: human, plasma
Outline: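 Treatment-naïve, sputum smear-positive patients, hospitalized, took the drug orally once daily under direct observation within 30 min after breakfast. On day 7, heparinized plasma was drawn predose and at 1, 2, 3, 4, 5, 6, 8, 12 and 24 h for parent drug and M2 metabolite. Levels were measured by validated LC-MS/MS, and AUC0-24 was calculated noncompartmentally by the linear trapezoidal rule.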

[15] = test system: Mycobacterium tuberculosis; test: Antimicrobial activity against drug-sensitive Mycobacterium tuberculosis; type: functional
[16] = test system: Mycobacterium tuberculosis; test: Bactericidal activity against Mycobacterium tuberculosis in pulmonary tuberculosis patient assessed as reduction in sputum bacterial count at 400 mg/kg, po once daily measured after 4 days; type: functional; outline: as §1
[17] = test system: Mycobacterium tuberculosis; test: Bactericidal activity against Mycobacterium tuberculosis in pulmonary tuberculosis patient assessed as reduction in sputum bacterial count at 25 […], po once daily measured after 3 days; type: functional; outline: as §1
[18] = test system: Mycobacterium tuberculosis; test: Bactericidal activity against Mycobacterium tuberculosis in pulmonary tuberculosis patient assessed as reduction in sputum bacterial count at 100 […], po once daily measured after 6 days; type: functional; outline: as §1
Homo sapiens [19] = test: Cardiotoxicity in pulmonary tuberculosis patient assessed as increase in QT interval at 400 mg/kg, po once daily for 7 days; type: toxicity, organism-based; design: dose 400 mg/kg, route oral; details: in vivo, 168 h
[20] = test system: Mycobacterium tuberculosis; test: Bactericidal activity against Mycobacterium tuberculosis in pulmonary tuberculosis patient assessed as reduction in sputum bacterial count at 25 mg/kg, po once daily measured on day 8 after starting standard TB therapy; type: functional; outline: as §1
[21] = test system: Mycobacterium tuberculosis; test: Bactericidal activity against Mycobacterium tuberculosis in pulmonary tuberculosis patient assessed as reduction in sputum bacterial count at 25 mg/kg, po once daily measured after 5 days; type: functional; outline: as §1
[22] = test system: Mycobacterium tuberculosis; test: Bactericidal activity against Mycobacterium tuberculosis in pulmonary tuberculosis patient assessed as reduction in sputum bacterial count at 400 mg/kg, po once daily measured after 7 days; type: functional; outline: as §1
[23] = Cmax in pulmonary tuberculosis patient at 25 mg/kg, po once daily for 7 days by liquid chromatography-MS/MS analysis; type: ADME, organism-based; design: dose 25 mg/kg, route oral; details: human, in vivo; outline: as §2
[24] = Cmax in pulmonary tuberculosis patient at 400 mg/kg, po once daily for 7 days by liquid chromatography-MS/MS analysis; type: ADME, organism-based; design: dose 400 mg/kg, route oral; details: human, in vivo; outline: as §2

Question: Which log10CFU/ml [1] does the source give for COc1nc2ccc(Br)cc2cc1[C@@H](c1ccccc1)[C@@](O)(CCN(C)C)c1cccc2ccccc12 [BEDAQUILINE] here?
Answer: -0.06

Question: And the log10CFU/ml [2]?
Answer: 0.04

Question: What about the Tmax [3] of the same compound?
Answer: 3.93 h

Question: And the log10CFU/ml [4]?
Answer: -0.11

Question: And the log10CFU/ml [5]?
Answer: -0.46

Question: And the Activity (Homo sapiens [6])?
Answer: 6.3%

Question: What about the Time (Homo sapiens [7]) of the same compound?
Answer: 7.1 ms

Question: And the concentration at 168 h [8]?
Answer: 391 ng/mL

Question: And the log10CFU/ml [9]?
Answer: -0.24

Question: And the Tmax [10]?
Answer: 4 h

Question: What about the log10CFU/ml [11] of the same compound?
Answer: -0.06

Question: What about the Activity (Homo sapiens [12]) of the same compound?
Answer: 7%

Question: And the Css (Homo sapiens [13])?
Answer: 165.5 ng/mL

Question: And the AUC at 24 h [14]?
Answer: 16000 ng·h/mL

Question: And the MIC [15]?
Answer: 0.03 µg/mL (≈ 0.054 µM)

Question: And the log10CFU/ml [16]?
Answer: -0.22

Question: What about the log10CFU/ml [17] of the same compound?
Answer: -0.04

Question: What about the log10CFU/ml [18] of the same compound?
Answer: -0.09

Question: What about the Time (Homo sapiens [19]) of the same compound?
Answer: 18.8 ms

Question: And the log10CFU/ml [20]?
Answer: -0.46

Question: What about the log10CFU/ml [21] of the same compound?
Answer: -0.09

Question: What about the log10CFU/ml [22] of the same compound?
Answer: -0.77

Question: And the Cmax [23]?
Answer: 319 ng/mL

Question: And the Cmax [24]?
Answer: 5500 ng/mL
